Compounds with a hit are over-represented: about 9.4% of the library has one in this group of screens.
Mdm2 MdmX PPI: inhibitors of human Mdm2/MdmX interaction. 330,000 compounds, 3% hits. O15151+Q00987. SaOS-2 split-luciferase Mdm2/MdmX complementation, luminescence. inhibition, % at 8 µM;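 active means inhibition of at least 50% at 8 µM in the primary screen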
Target sequence (O15151 whole entry, looked up): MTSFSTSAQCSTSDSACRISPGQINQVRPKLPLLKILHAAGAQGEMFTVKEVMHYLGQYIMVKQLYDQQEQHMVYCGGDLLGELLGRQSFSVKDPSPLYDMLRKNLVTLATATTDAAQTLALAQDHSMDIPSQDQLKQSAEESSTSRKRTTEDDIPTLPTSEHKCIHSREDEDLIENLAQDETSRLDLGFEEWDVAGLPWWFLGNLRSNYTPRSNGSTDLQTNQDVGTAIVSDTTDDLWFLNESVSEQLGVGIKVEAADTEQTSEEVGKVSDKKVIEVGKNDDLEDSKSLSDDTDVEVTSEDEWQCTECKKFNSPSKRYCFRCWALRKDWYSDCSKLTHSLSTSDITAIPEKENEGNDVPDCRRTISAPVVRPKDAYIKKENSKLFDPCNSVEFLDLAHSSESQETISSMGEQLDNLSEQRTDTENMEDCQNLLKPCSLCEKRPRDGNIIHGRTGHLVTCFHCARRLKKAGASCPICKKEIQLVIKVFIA
Target sequence (Q00987 whole entry, looked up): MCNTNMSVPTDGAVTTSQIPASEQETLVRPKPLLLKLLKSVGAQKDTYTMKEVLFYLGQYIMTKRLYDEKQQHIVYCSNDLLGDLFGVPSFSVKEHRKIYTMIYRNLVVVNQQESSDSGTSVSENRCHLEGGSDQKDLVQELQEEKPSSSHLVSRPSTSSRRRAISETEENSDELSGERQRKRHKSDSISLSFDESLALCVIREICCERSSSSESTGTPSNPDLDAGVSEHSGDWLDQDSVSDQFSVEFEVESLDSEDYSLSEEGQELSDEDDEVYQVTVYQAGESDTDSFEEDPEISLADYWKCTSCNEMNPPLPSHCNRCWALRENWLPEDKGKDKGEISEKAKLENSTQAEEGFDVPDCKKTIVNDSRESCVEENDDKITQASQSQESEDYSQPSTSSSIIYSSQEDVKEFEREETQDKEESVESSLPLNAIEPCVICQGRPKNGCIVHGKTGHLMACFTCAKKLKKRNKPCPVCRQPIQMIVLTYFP
SKKanGAS inh: inhibitors of SKKanGAS S. pyogenes growth in kanamycin (SK-promoter or general growth effect) | inhibition, % at 7.5 µM | BacTiter-Glo, 6 h | 300,000 compounds, 1.3% hits;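 active means mean replicate score, as percent of positive control median, at least 50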;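 further: strain carries kanamycin resistance gene driven by streptokinase promoter and grows in 40 µg/ml kanamycin; loss of luminescence reflects streptokinase promoter inhibition or plain growth inhibition; 0% = median of DMSO wells and 100% = positive control at its reference dose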
T cruzi repl: T. cruzi replication inhibition. T. cruzi beta-gal in NIH3T3, luminescence, 90 h. inhibition, % (test concentration not listed). 300,000 compounds, 1.4% hits. AID 1885;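 active means mean inhibition across valid replicates above about 55%, limit read from the data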;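 further: signal also drops with host cell toxicity which is not excluded here; 0% = plate median of DMSO wells and 100% = zero luminescence signal; higher percent means less beta-gal luminescence so fewer parasites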
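Material: NIH/3T3 host cells with β-galactosidase reporter T. cruzi; Input: 5,000 host fibroblasts per well; Medium: DMEM, 2% fetal bovine serum; Compound: 50 nL DMSO compound solution per well; Schedule: 3 h host attachment, then at least 90 h co-culture; Detection: luminescent β-galactosidase signal after 60 min lysis.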
Lmaj promast: Leishmania major promastigote growth inhibition. Leishmania major promastigotes, resazurin fluorescence viability. inhibition, % at 10 µM. 200,000 compounds, 9% hits. AID 1063; in the data active means inhibition above about 50%;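 further: promastigotes grown with compound for 44 hours at 28 °C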
Beta cell apopt: blocks beta cell apoptosis | INS-1E cytokine-induced death, ATP luminescence, 48 h; percent of positive-control rescue, neutral wells zero | protection from apoptosis, % (no concentration beside the values) | 300,000 compounds, 0.8% hits | AID 435005;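 active means Every replicate reaches about 75%, or at least half do and their mean reaches it too, limit read from the data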;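 further: 0% = cytokine-treated negative control wells and 100% = positive control rescue; higher means more ATP so stronger rescue from cytokine killing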
CSC inhib: blocks cancer stem cells. 300,000 compounds, 1.1% hits. cancer stem cell-like cells viability, luminescence. AID 2717. inhibition, % at 7.5 µM; in the data active means inhibition above about 75%; tested in HMLE shEcad cells
* marks the source's active call; other numbers are inactive results; u = inconclusive; x = no result given.

SMILES | Mdm2 MdmX PPI | SKKanGAS inh | T cruzi repl | Lmaj promast | Beta cell apopt | CSC inhib
COc1sc(SC)cc1/C=N/NC(=O)c1ccncc1 | 16.7 | 1.3 | 1.8 | x | 3.1 | 1.3
CCN1CCN(c2ccc(S(=O)(=O)N3CCCCC3)cc2NC(=O)Cc2ccccc2)CC1 | 10.8 | -14.2 | 45.3 | x | -4.4 | -9.3
CCN(CC(=O)NC(=O)Nc1ccccc1F)Cc1ccccc1 | 22.0 | -0.1 | -0.1 | x | -3.7 | -1.8
Fc1ccc(OCCCCN2CCOCC2)cc1 | -20.0 | -1.5 | -3.7 | 85.1* | -0.6 | -2.9
CCn1c(-c2ccccc2)csc1=Nc1ccc(S(=O)(=O)O)cc1 | 37.0 | 0.2 | -19.6 | 54.8* | -4.2 | 6.9
NC(=O)c1ccsc1NC(=O)CSc1nnc(Nc2ccccc2)s1 | 17.1 | -10.3 | -14.0 | 57.5* | -2.0 | x
O/N=C/c1cccc[n+]1CCCCCC[n+]1ccccc1/C=N/O | 17.3 | -1.7 | 21.4 | x | -3.1 | -14.8
CCOC(=O)N1CCN(C(=O)c2ccc3c(c2)NC(=O)/C(=C\c2ccc(OC)c(OC)c2)S3)CC1 | 38.2 | 101.1* | 21.5 | x | x | 3.9
O=C(Cc1ccc(Cl)cc1)NCC(=O)N1CCCCCC1 | -30.0 | -3.4 | -5.5 | x | 6.0 | -2.8
O=C1CC2(CCN(C(=O)c3ccc(F)c(F)c3)CC2)Oc2ccccc21 | -2.2 | -10.2 | -10.0 | x | x | -2.3
COc1ncc(-c2ccc3c(c2)S(=O)(=O)c2cccc(C(=O)O)c2C3=O)cn1 | 13.1 | x | x | x | -0.7 | -13.2
COc1ccc(Cl)cc1S(=O)(=O)NC(C)C(=O)NCc1cccnc1 (stereo unspecified) | -11.0 | -1.5 | -5.3 | x | -1.9 | -16.9
CN(Cc1ccccc1)CC(O)COc1ccc(CNCc2ccc(Cl)s2)cc1 (stereo unspecified) | 24.7 | -2.7 | 31.0 | 98.1* | 6.0 | -1.0
Cc1ccc(NC(=O)COc2ccc3c(c2)CCC3)nc1 | -16.1 | -13.6 | -11.5 | x | x | 12.3
COc1ccc(NC(=O)c2cncc(Br)c2)cc1S(=O)(=O)N1CCCCC1 | 3.1 | -8.9 | -3.7 | 73.0* | x | -1.3
Cc1ccc(C(=O)c2cc(C)sc2NC(=O)CN2CCN(C(=O)c3ccco3)CC2)cc1 | 37.1 | 28.9 | u | 50.3* | 12.5 | 22.3
CCn1c(SCC(=O)c2cc(C)n(-c3ccc(C(=O)OC)cc3)c2C)nnc1-c1cccnc1 | -5.5 | 10.7 | -1.5 | 70.9* | -6.0 | -9.6
COc1ccc(-c2cc(-c3ccccc3)c(C#N)c(SCC(=O)Nc3ncc(C)s3)n2)cc1 | 27.0 | 14.3 | 56.2* | 36.0 | x | x
CC(=O)Nc1ccc2nc(C)n(Cc3ccc(Cl)cc3)c(=O)c2c1 | -12.6 | -3.4 | 9.4 | 78.4* | -7.8 | -11.2
COc1cc([N+](=O)[O-])cc(/C=N/NC(=O)c2cc(C)nc3ccccc23)c1O | 40.1 | 106.4* | -17.9 | x | -3.0 | 4.7
COc1ccc(C(C(=O)NC2CCCCC2)N(C(=O)Cc2c[nH]c3ccccc23)c2ccccc2C)cc1OC (stereo unspecified) | -4.0 | 6.8 | 40.9 | 94.8* | 1.1 | 4.9
O=C(CN1C(=O)NC(c2ccccc2)(c2ccccc2)C1=O)NCc1ccco1 | -17.4 | x | x | x | -12.2 | -18.3
CC(C)(C)C(=O)N1CCN(CCN2C(=O)c3cccc4cccc(c34)C2=O)CC1 | 21.1 | -0.4 | -6.5 | x | 0.0 | -8.6
N#Cc1c(-c2ccc(F)cc2)cc(-c2cccnc2)nc1N | 12.7 | -3.6 | -15.2 | -3.6 | 8.6 | -7.5
CC1CCCN(CCCOc2ccc(Br)cc2Cl)C1 (stereo unspecified) | -4.7 | -2.8 | 42.4 | 89.0* | 8.1 | 193.7*
SMILES | Mdm2 MdmX PPI | SKKanGAS inh | T cruzi repl | Lmaj promast | Beta cell apopt | CSC inhib
CC(C)C[C@H](NC(=O)OC(C)(C)C)c1nnc(SCc2ccccc2)o1 | -0.5 | 16.7 | 20.2 | 84.6* | -1.2 | -0.7
Cc1ccc(O)c(NC2=C(Cl)C(=O)N(Cc3ccccc3)C2=O)c1 | x | -1.5 | 58.1* | 3.4 | x | x
CCCCCCCCNC(=O)/C(C#N)=C/c1ccccc1[N+](=O)[O-] | 5.2 | 13.5 | 5.9 | 58.3* | 1.2 | 55.8
O=C(NC(=S)Nc1ccc(F)c(Cl)c1)C1CC1 | 14.7 | 0.9 | -15.9 | x | -1.5 | 3.9
O=C(Cc1ccccc1)NC(NCCc1ccccc1)C(Cl)(Cl)Cl (stereo unspecified) | 0.2 | -1.1 | 4.9 | 97.9* | 4.0 | 19.8
CC(OC(=O)c1c[nH]c2ccccc12)C(=O)N1CCCC1 (stereo unspecified) | -2.3 | x | x | x | -6.0 | x
CCNC(=S)N(Cc1cc2cc(C)cc(C)c2[nH]c1=O)C1CCCC1 | -16.6 | -13.5 | 12.1 | 98.9* | 1.3 | -13.6
O=C1NC(=O)/C(=C/c2ccccc2Oc2ccc(Cl)cc2)S1 | 9.0 | 57.1* | -3.2 | -4.0 | 6.0 | 8.1
O=C(c1ccco1)N1CCN(CCCCOc2ccc(F)cc2)CC1 | 3.1 | 2.0 | -0.5 | 90.9* | 0.4 | -17.8
CCN(CC)S(=O)(=O)c1ccc(Oc2ccc(S(=O)(=O)N(CC)CC)cc2)cc1 | 27.2 | 7.5 | 6.7 | 6.5 | 112.6* | -0.1
COc1ccc(S(=O)(=O)Nc2ccccc2OC)cc1NC(=O)CC1CC2CCC1C2 (stereo unspecified) | 1.3 | -1.9 | 1.2 | 100.3* | 1.7 | 17.1
O=C(/C=C/NNC(=O)c1ccccc1)c1ccc([N+](=O)[O-])cc1 | 41.5 | 13.0 | 60.9* | 79.5* | 94.9* | 20.2
CCOCCCn1c(=N)c(C(=O)NCc2ccc3c(c2)OCO3)cc2c(=O)n3cccc(C)c3nc21 | 25.0 | 1.6 | 58.1* | 3.9 | 18.0 | 16.7
C/C(CCC12CC3CC(CC(C3)C1)C2)=N\NC(N)=S | 31.2 | 0.1 | 34.8 | 100.5* | 13.8 | 18.9
O=C(CCCN1CCC(O)(c2ccc(Cl)cc2)CC1)c1ccc(F)cc1 | 13.3 | 2.0 | 21.8 | 97.3* | -4.3 | 5.3
COc1ccc(N2C(=O)C3C4c5ccccc5C(C=Nc5ccc(C)cc5C)(c5ccccc54)C3C2=O)cc1 (stereo unspecified) | 27.7 | -1.2 | 9.1 | 35.3 | -1.6 | 5.8
Cc1ccc(C)c(SCC(=O)Nc2nnc(-c3ccccc3)o2)c1 | 28.7 | 81.7* | -17.2 | -4.5 | -18.6 | 5.5
Cc1ccc(OCC(=O)N2CCC(N3CC(C)CC(C)C3)CC2)cc1 (stereo unspecified) | 13.9 | 5.7 | -0.8 | x | x | -3.9
Oc1c(N=NC(=S)Nc2ccccc2F)c2ccccc2n1Cc1ccccc1Cl | 40.3 | x | 68.0* | 84.2* | 37.5 | 1.8
CSc1ccc(CN(C)CC(=O)NCCc2ccccc2)cc1 | 8.8 | 1.3 | 0.8 | x | -2.0 | 8.2
CN(C)CCCN(C(=O)c1ccc(S(=O)(=O)N2CCOCC2)cc1)c1nc2ccc(F)cc2s1 | 4.2 | -2.9 | 64.9* | x | x | 1.2
CCOc1cc(/C=C(\C#N)c2[nH]nc(N)c2C#N)ccc1O | 28.9 | 42.1 | 2.4 | 67.2* | -10.5 | 35.5
CC1=C(C(=O)OCc2ccccc2)C(c2ccc([N+](=O)[O-])cc2)NC(=O)N1 (stereo unspecified) | 36.2 | 0.3 | 8.6 | x | -1.9 | -7.2

Source: PubChem (several laboratories)
